Laboratory results taken from ChEMBL document CHEMBL1154853, “New 1,3-oxazolo[4,5-c]quinoline derivatives: synthesis and evaluation of antibacterial and antituberculosis properties” (2010).
Values after ≈ are worked out from the molar mass of the structure shown.

Assays:
Format in all cases: functional
Klebsiella pneumoniae [1] = experiment: Antimicrobial activity against Klebsiella pneumoniae at MIC after 3 to 4 days by disc diffusion method
Pseudomonas aeruginosa [2] = experiment: Antimicrobial activity against Pseudomonas aeruginosa ATTC 27853 at MIC after 3 to 4 days by disc diffusion method
Escherichia coli [3] = experiment: Antimicrobial activity against Escherichia coli […] after 16 to 18 hrs by serial dilution method
In short: (§1)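 Tube broth dilution: serial drug dilutions in Mueller Hinton broth, pH adjusted to 5.0 with phosphate buffer. A standardized bacterial suspension was inoculated and incubated 16-18 h at 37 °C. MIC was read as the lowest drug concentration with no visible growth. Ciprofloxacin served as the reference.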

Pseudomonas aeruginosa [4] = experiment: Antimicrobial activity against Pseudomonas aeruginosa ATTC 27853 after 16 to 18 hrs by serial dilution method; in short: as §1
Staphylococcus aureus [5] = experiment: Antimicrobial activity against Staphylococcus aureus […] after 16 to 18 hrs by serial dilution method; in short: as §1
Escherichia coli [6] = experiment: Antimicrobial activity against Escherichia coli […] at MIC after 3 to 4 days by disc diffusion method
Klebsiella pneumoniae [7] = experiment: Antimicrobial activity against Klebsiella pneumoniae after 16 to 18 hrs by serial dilution method; in short: as §1
[8] = system: Mycobacterium tuberculosis; experiment: Antitubercular activity against Mycobacterium tuberculosis H37Rv at MIC after 24 hrs by broth microdilution method
In short: (§2)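 M. tuberculosis H37Rv grown in Middlebrook 7H9 with 10% OADC, diluted to McFarland 1, 50 µl added to 150 µl fresh medium. Compounds from 2 mg/mL DMF stocks tested at 1, 10 and 100 µg/mL; DMF-only controls. 7 days at 37 °C, then 0.01% resazurin added with 24 h further incubation. MIC = lowest concentration preventing blue-to-pink change.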

Staphylococcus aureus [9] = experiment: Antimicrobial activity against Staphylococcus aureus […] at MIC after 3 to 4 days by disc diffusion method
[10] = system: Mycobacterium tuberculosis; experiment: Antitubercular activity against Mycobacterium tuberculosis H37Rv after 24 hrs by broth microdilution method; in short: as §2

Row | SMILES | diameter of the inhibition zone (DIZ) (Klebsiella pneumoniae [1]) [mm] | diameter of the inhibition zone (DIZ) (Pseudomonas aeruginosa [2]) [mm] | MIC (Escherichia coli [3]) [µg/mL] | MIC (Pseudomonas aeruginosa [4]) [µg/mL] | MIC (Staphylococcus aureus [5]) [µg/mL] | diameter of the inhibition zone (DIZ) (Escherichia coli [6]) [mm] | MIC (Klebsiella pneumoniae [7]) [µg/mL] | inhibition (INH) [8] [%] | diameter of the inhibition zone (DIZ) (Staphylococcus aureus [9]) [mm] | MIC [10] [µg/mL]
1 | N#Cc1cccc(NC(=O)Nc2c(-c3cccc(F)c3)nc3ccccc3c2O)c1 | 18 | 19 | 6.25 (≈ 15.7 µM) | 6.25 (≈ 15.7 µM) | 6.25 (≈ 15.7 µM) | 23 | 6.25 (≈ 15.7 µM) | 0 | 19 | > 100
2 | O=C(Nc1ccccc1)Nc1c(-c2cccc(F)c2)nc2ccccc2c1O | 20 | 18 | 6.25 (≈ 16.7 µM) | 6.25 (≈ 16.7 µM) | 6.25 (≈ 16.7 µM) | 20 | 6.25 (≈ 16.7 µM) | 95 | 17 | 10 (≈ 26.8 µM)
3 | Fc1ccc(-c2nc3ccccc3c3oc(Nc4cccc(Cl)c4)nc23)cc1 | 21 | 24 | 6.25 (≈ 16 µM) | 6.25 (≈ 16 µM) | 6.25 (≈ 16 µM) | 26 | 6.25 (≈ 16 µM) | 99 | 22 | 1 (≈ 2.57 µM)
4 | Fc1cccc(-c2nc3ccccc3c3oc(NCCc4ccccc4)nc23)c1 | <10 | <10 | 50 (≈ 130 µM) | 50 (≈ 130 µM) | 50 (≈ 130 µM) | <10 | 50 (≈ 130 µM) | 0 | <10 | > 100
5 | O=C(Nc1cccc(Cl)c1)Nc1c(-c2ccc(F)cc2)nc2ccccc2c1O | 20 | 20 | 6.25 (≈ 15.3 µM) | 6.25 (≈ 15.3 µM) | 6.25 (≈ 15.3 µM) | 22 | 6.25 (≈ 15.3 µM) | 95 | 18 | 10 (≈ 24.5 µM)
6 | Fc1cccc(-c2nc3ccccc3c3oc(NCc4ccccc4)nc23)c1 | 18 | 19 | 6.25 (≈ 16.9 µM) | 6.25 (≈ 16.9 µM) | 6.25 (≈ 16.9 µM) | 23 | 6.25 (≈ 16.9 µM) | 99 | 22 | 1 (≈ 2.71 µM)
7 | O=C(Nc1ccc(F)cc1)Nc1c(-c2ccc(F)cc2)nc2ccccc2c1O | 16 | 17 | 6.25 (≈ 16 µM) | 6.25 (≈ 16 µM) | 6.25 (≈ 16 µM) | 24 | 6.25 (≈ 16 µM) | 95 | 18 | 10 (≈ 25.6 µM)
